From ChEMBL document CHEMBL3861983, “Synthesis and biological evaluation of the codrug of Leonurine and Aspirin as cardioprotective agents” (Bioorg Med Chem Lett, 2016)
The source made the active and inactive calls.

Assays:
Assay type in all cases: functional, cell-based
[1] = Cardioprotective activity against hypoxia-induced apoptosis in rat H9c2 cells assessed as reduction in Bax expression at 0.1 uM preincubated for 8 hrs followed by H2O2 addition for 2 hrs by Western blotting analysis
Procedure, shortened: (§1)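 Bax and Bcl-2 protein expression was measured in H9c2 cells pretreated with compound for 8 h, then injured with H2O2 (40 mM) for 2 h. Levels were compared with control and H2O2 model groups. Values are mean ± SEM of more than three independent experiments.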

[2] = Cardioprotective activity against hypoxia-induced oxidative stress in rat H9c2 cells assessed as antioxidant activity by measuring increase in SOD activity at 0.1 uM preincubated for 8 hrs followed by H2O2 addition for 2 hrs by spectrophotometry
Procedure, shortened: (§2)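 H9c2 cells were pretreated with compound for 8 h, then given H2O2 (40 mM) in medium for 2 h. Measured read-outs were LDH leakage into the culture supernatant, MDA level, and SOD and catalase activities. Values are mean ± SEM of more than three independent experiments, versus model and control groups.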

H9c2 [3] = test: Increase in No level in rat H9c2 cells at 0.1 uM preincubated for 8 hrs followed by H2O2 addition for 2 hrs by ELISA
Procedure, shortened: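 NO concentration was measured in the culture supernatant of H9c2 cells. Cells were pretreated with compound for 8 h before 2 h H2O2 (40 mM) exposure. Values are mean ± SEM of more than three independent experiments, versus the model group.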

[4] = Cardioprotective activity against hypoxia-induced oxidative stress mediated inflammation in rat H9c2 cells assessed as suppression of IL-6 in supernatant at 0.1 uM preincubated for 8 hrs followed by H2O2 addition for 2 hrs by ELISA
Procedure, shortened: (§3)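 TNF-α, IL-6 and IL-1β in the culture supernatant were quantified with ELISA kits. H9c2 cells were pretreated with compound for 8 h, then given 2 h H2O2 (40 mM). Values are mean ± SEM of more than three independent experiments, versus the H2O2 model group.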

[5] = Cardioprotective activity against hypoxia-induced apoptosis in rat H9c2 cells assessed as reduction in total apoptotic cells at 0.1 uM preincubated for 8 hrs followed by H2O2 addition for 2 hrs by Annexin-V FITC/propidium iodide staining based flow cytometry
Procedure, shortened: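 After 8 h compound pretreatment, H9c2 cells got a 2 h H2O2 (40 mM) insult. They were stained with Annexin V-FITC/PI and analysed by flow cytometry, counting total apoptotic cells including necrotic cells. Values are mean ± SEM of more than three independent experiments, versus model and control groups.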

[6] = Cardioprotective activity against hypoxia-induced oxidative stress mediated inflammation in rat H9c2 cells assessed as suppression of IL-1beta in supernatant at 0.1 uM preincubated for 8 hrs followed by H2O2 addition for 2 hrs by ELISA; procedure, shortened: as §3
[7] = Cardioprotective activity against hypoxia-induced oxidative stress in rat H9c2 cells assessed as antioxidant activity by measuring reduction in LDH leakage in supernatant at 0.1 uM preincubated for 8 hrs followed by H2O2 addition for 2 hrs by spectrophotometry; procedure, shortened: as §2
[8] = Cardioprotective activity against hypoxia-induced oxidative stress in rat H9c2 cells assessed as antioxidant activity by measuring increase in catalase activity at 0.1 uM preincubated for 8 hrs followed by H2O2 addition for 2 hrs by spectrophotometry; procedure, shortened: as §2
[9] = Cardioprotective activity against hypoxia-induced oxidative stress mediated inflammation in rat H9c2 cells assessed as suppression of TNF-alpha in supernatant at 0.1 uM preincubated for 8 hrs followed by H2O2 addition for 2 hrs by ELISA; procedure, shortened: as §3
[10] = Cardioprotective activity against hypoxia-induced oxidative stress in rat H9c2 cells assessed as antioxidant activity by measuring reduction in MDA levels at 0.1 uM preincubated for 8 hrs followed by H2O2 addition for 2 hrs by spectrophotometry; procedure, shortened: as §2
H9c2 [11] = test: Cardioprotective activity against hypoxia-induced cytotoxicity in rat H9c2 cells assessed as increase in cell viability at 0.1 uM preincubated for 8 hrs followed by H2O2 addition for 2 hrs by MTT assay
Procedure, shortened: (§4)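 H9c2 cells were pretreated with compound for 8 h, then exposed to H2O2 (40 mM) in culture medium for 2 h. Viability was read by MTT at 0.1, 1, 10 and 100 μM, relative to untreated control and H2O2-only model groups. Values are mean ± SEM of more than three independent experiments.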

[12] = Cardioprotective activity against hypoxia-induced apoptosis in rat H9c2 cells assessed as increase in Bcl-2 expression at 0.1 uM preincubated for 8 hrs followed by H2O2 addition for 2 hrs by Western blotting analysis; procedure, shortened: as §1
[13] = Cardioprotective activity against hypoxia-induced oxidative stress mediated inflammation in rat H9c2 cells assessed as suppression of IL-1beta in supernatant at 1 uM preincubated for 8 hrs followed by H2O2 addition for 2 hrs by ELISA; procedure, shortened: as §3
[14] = Cardioprotective activity against hypoxia-induced oxidative stress in rat H9c2 cells assessed as antioxidant activity by measuring increase in SOD activity at 1 uM preincubated for 8 hrs followed by H2O2 addition for 2 hrs in presence of aspirin by spectrophotometry; procedure, shortened: as §2
[15] = Cardioprotective activity against hypoxia-induced oxidative stress in rat H9c2 cells assessed as antioxidant activity by measuring reduction in MDA levels at 1 uM preincubated for 8 hrs followed by H2O2 addition for 2 hrs by spectrophotometry; procedure, shortened: as §2
[16] = Cardioprotective activity against hypoxia-induced oxidative stress in rat H9c2 cells assessed as reduction in MDA levels at 1 uM preincubated for 8 hrs followed by H2O2 addition for 2 hrs in presence of aspirin by spectrophotometry; procedure, shortened: as §2
[17] = Cardioprotective activity against hypoxia-induced oxidative stress mediated inflammation in rat H9c2 cells assessed as suppression of IL-6 in supernatant at 1 uM preincubated for 8 hrs followed by H2O2 addition for 2 hrs in presence of aspirin by ELISA; procedure, shortened: as §3
H9c2 [18] = test: Cardioprotective activity against hypoxia-induced cytotoxicity in rat H9c2 cells assessed as increase in cell viability at 1 uM preincubated for 8 hrs followed by H2O2 addition for 2 hrs by MTT assay; procedure, shortened: as §4
[19] = Cardioprotective activity against hypoxia-induced oxidative stress in rat H9c2 cells assessed as antioxidant activity by measuring increase in catalase activity at 1 uM preincubated for 8 hrs followed by H2O2 addition for 2 hrs by spectrophotometry; procedure, shortened: as §2
[20] = Cardioprotective activity against hypoxia-induced oxidative stress mediated inflammation in rat H9c2 cells assessed as suppression of TNF-alpha in supernatant at 1 uM preincubated for 8 hrs followed by H2O2 addition for 2 hrs in presence of aspirin by ELISA; procedure, shortened: as §3
[21] = Cardioprotective activity against hypoxia-induced oxidative stress in rat H9c2 cells assessed as antioxidant activity by measuring increase in SOD activity at 1 uM preincubated for 8 hrs followed by H2O2 addition for 2 hrs by spectrophotometry; procedure, shortened: as §2
[22] = Cardioprotective activity against hypoxia-induced oxidative stress mediated inflammation in rat H9c2 cells assessed as suppression of IL-1beta in supernatant at 1 uM preincubated for 8 hrs followed by H2O2 addition for 2 hrs in presence of aspirin by ELISA; procedure, shortened: as §3
[23] = Cardioprotective activity against hypoxia-induced oxidative stress mediated inflammation in rat H9c2 cells assessed as suppression of TNF-alpha in supernatant at 1 uM preincubated for 8 hrs followed by H2O2 addition for 2 hrs by ELISA; procedure, shortened: as §3
[24] = Cardioprotective activity against hypoxia-induced oxidative stress mediated inflammation in rat H9c2 cells assessed as suppression of IL-6 in supernatant at 1 uM preincubated for 8 hrs followed by H2O2 addition for 2 hrs by ELISA; procedure, shortened: as §3
H9c2 [25] = test: Cardioprotective activity against hypoxia-induced cytotoxicity in rat H9c2 cells assessed as increase in cell viability at 0.1 to 100 uM preincubated for 8 hrs followed by H2O2 addition for 2 hrs by MTT assay; procedure, shortened: as §4
[26] = Cardioprotective activity against hypoxia-induced oxidative stress in rat H9c2 cells assessed as antioxidant activity by measuring increase in SOD activity at 1 uM preincubated for 8 hrs followed by H2O2 addition for 2 hrs in presence of leonurine by spectrophotometry; procedure, shortened: as §2
[27] = Cardioprotective activity against hypoxia-induced oxidative stress mediated inflammation in rat H9c2 cells assessed as suppression of IL-1beta in supernatant at 1 uM preincubated for 8 hrs followed by H2O2 addition for 2 hrs in presence of leonurine by ELISA; procedure, shortened: as §3
[28] = Cardioprotective activity against hypoxia-induced oxidative stress mediated inflammation in rat H9c2 cells assessed as suppression of IL-6 in supernatant at 1 uM preincubated for 8 hrs followed by H2O2 addition for 2 hrs in presence of leonurine by ELISA; procedure, shortened: as §3
[29] = Cardioprotective activity against hypoxia-induced oxidative stress mediated inflammation in rat H9c2 cells assessed as suppression of TNF-alpha in supernatant at 1 uM preincubated for 8 hrs followed by H2O2 addition for 2 hrs in presence of leonurine by ELISA; procedure, shortened: as §3
[30] = Cardioprotective activity against hypoxia-induced oxidative stress in rat H9c2 cells assessed as reduction in MDA levels at 1 uM preincubated for 8 hrs followed by H2O2 addition for 2 hrs in presence of leonurine by spectrophotometry; procedure, shortened: as §2

Measured: Activity

COc1cc(C(=O)OCCCCNC(=N)N)cc(OC)c1OC(=O)CCNC(=O)c1ccccc1OC(C)=O
active: [1] | [2] | H9c2 [3] | [4] | [5] | [6] | [7] | [8] | [9] | [10] | H9c2 [11] | [12]

COc1cc(C(=O)OCCCCNC(=N)N)cc(OC)c1O
active: [13] | [14] | [15] | [16] | [17] | H9c2 [18] | [19] | [20] | [21] | [22] | [23] | [24]

COc1cc(C(=O)OCCCCNC(=N)N)cc(OC)c1OC(=O)CCNC(=O)c1ccccc1O
active: H9c2 [25]

CC(=O)Oc1ccccc1C(=O)O
active: [13] | [26] | [27] | [28] | [15] | H9c2 [18] | [19] | [29] | [21] | [30] | [23] | [24]
